Yeast life ext: yeast lifespan extension; S. cerevisiae growth with nicotinamide, OD615; deaD strain in restrictive glucose medium; inhibition of the nicotinamide effect, % at 10 µM; actives 0.68% (n = 130,000); AID 775;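 active = inhibition above a set limit, placed 3 SD over the median of all compounds, cut at about 26% in these data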;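 also: 0% = nicotinamide-treated wells and 100% = cells grown without nicotinamide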
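Measured by: optical density (absorbance) at 615 nm; System: modified budding yeast, DeaD strain; Medium: restrictive CSMM-D dextrose medium; Timing: 4 h preincubation then 48 h treatment at 30 °C.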
INS promoter inh: TRM-6 insulin promoter activity inhibition; TRM-6 cells, insulin promoter-eGFP reporter, imaging; reporter expression induced with tamoxifen; inhibition, % at 2 µM; actives 0.9% (n = 130,000); AID 1273;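 active = inhibition above the mean plus 3 SD, with well images judged a real hit on visual review, cut at about 60% in these data, passing the limit was not always enough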
Ins promoter up: MIN6 insulin promoter up-regulation; AID 1625; z-score at 5 µM; MIN6 insulin promoter-GFP reporter, high-content imaging; hits give high values; actives 0.3% (n = 190,000);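 active = z-score above 3 at 5 µM with at least 500 cells counted in the well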
RAM network inh: inhibitors of the yeast RAM network; S. cerevisiae dse1pr::URA3 reporter, 5-FOA growth OD615, 2 d; analog-sensitive cbk1-as2 kinase mutant strain; inhibition, % at 50 µM; actives 1.8% (n = 190,000); AID 868;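 active = inhibition above a set limit, 3 SD over mean compound inhibition, cut at about 8.4% in these data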;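 also: 0% = DMSO-only wells with no growth and 100% = 10 µM 1-NA-PP1 full growth; inhibition rescues growth on 5-FOA so higher OD means more RAM inhibition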
BB579 growth dn: yeast BB579 growth reduction in restrictive medium; S. cerevisiae BB579 growth, OD615, 48 h; inhibition, % at 10 µM; actives 0.51% (n = 140,000); AID 804;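 active = inhibition above a set limit, 3 SD over the mean compound inhibition, cut at about 44% in these data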
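Detection: OD615 turbidity measurement; Material: Saccharomyces cerevisiae DeaD strain BB579, replicative lifespan model yeast; Timing: 48 h exposure, 30 °C; Doses: single 10 µM dose; Medium: CSMM-D restrictive synthetic medium containing dextrose (glucose); Controls: amphotericin B at 10 µg/mL as positive control.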
An asterisk follows results filed as active; u = inconclusive; x = not tested or not shown; ! = not confirmed by another sample. Sampled rows, rich in hits. Any-hit rate of the full collection: about 3%.

SMILES	Yeast life ext	INS promoter inh	Ins promoter up	RAM network inh	BB579 growth dn
O[C@@H]1COC(Nc2ccc(N=Nc3ccccc3)cc2)C[C@@H]1O (stereo not given in full)	x	x	-0.53	x	x
Cc1ccc2nc(-c3ccc(NC(=O)CSc4ccccc4)cc3)[nH]c2c1	76*	42	-0.49	3	-22
COc1ccc(CSCC(=O)N/N=C/c2ccccc2O)cc1	x	75*	0.19	0	x
Cc1cc(N2C(=O)c3ccccc3C2=O)n(C)n1	x	x	3.8*	x	x
Cc1ccc(CC(NC(=O)c2ccccc2)C(=O)N2CCCC2C(=O)O)cc1 (stereo not given)	7	20	0.41	2	-22
Cc1ccc(-c2csc(C3=C(O)CN(NC(=O)c4ccc([N+](=O)[O-])cc4)C3=N)n2)cc1	x	-24	0.11	8.6*	x
O=C(O)c1cc(-c2ccco2)nc2ccc(Br)cc12	36*!	77*	0.23	2	-30
CCC(C)OC(=O)C1C(c2ccccc2)C(C(=O)O)C1c1ccccc1 (stereo not given)	37*	25	0.96	2	-10
O=C(Nc1nnc(-c2ccccc2Cl)o1)c1cccnc1	34*	-90	-0.11	0	-19
CCCCc1oc2ccccc2c1C(=O)c1cc(I)c(OCCN(CC)CC)c(I)c1	-10	-32	x	x	99*
Cn1cc(/C=C2\SC(=S)N(NC(=O)c3cccc(Cl)c3)C2=O)c2ccccc21	x	x	7.3*	x	x
Cc1ccc(N2CC(O)=C(c3ccccc3)C2=N)cc1	x	73*	-0.86	2	x
CCCCCCn1c(N2CCN(c3cccc(Cl)c3)CC2)nc2c1c(=O)[nH]c(=O)n2C	-21	-36	-0.52	2	-41
O=C(NCC1CCCO1)C(c1cccs1)N(Cc1ccccc1Cl)C(=O)c1ccc(-c2ccccc2)[nH]1 (stereo not given)	-2	-46	-0.49	4	-12
O=C(CSCC(=O)N1CCCc2ccccc21)Nc1nc(-c2ccccc2)cs1	2	14	-4	4	5
CCCSc1nc2c(cnn2-c2ccccc2)c(=O)[nH]1	-7	0	1.2	-1	3
O=C(COC(=O)c1cc(-c2cccs2)nc2ccccc12)NCc1ccco1	-13	x	x	8	-97
O=C(COc1ccc(Cl)cc1)NC1=NN(c2ccccc2)C(=O)C1	0	x	0.44	-1	62*
O=C(O)c1ccccc1NSc1ccccc1[N+](=O)[O-]	x	x	x	5	x
COc1ccc(NC(=O)c2cc(SC)ccc2Cl)cc1	-6	x	0.27	4	-20
CCOC(=O)c1ccc(NC(=O)C(C)N2C(=O)c3ccccc3C2=O)cc1 (stereo not given)	27*	x	-0.27	2	-54
OC(COc1cccc2ccccc12)CN1CCN(c2ccccc2Cl)CC1 (stereo not given)	x	x	3.5*	x	x
CCOC(=O)c1cc([N+](=O)[O-])c([N+](=O)[O-])cc1NC(C)=O	-12	-3	-1.4	0	99*
Cc1ccccc1-c1nnc(-c2ccc(Cl)cc2)o1	-4	-55	3.5*	1	4
O=S(=O)(CCSc1ccccn1)c1nc2ccccc2s1	60*	54	1.2	-2	0
SMILES	Yeast life ext	INS promoter inh	Ins promoter up	RAM network inh	BB579 growth dn
Cc1cccc(-c2noc(CN(C(C)C)S(=O)(=O)c3ccc(F)cc3)n2)c1	-2	-160	-0.58	8.5*	-62
O=C1N/C(=N\N=C\c2cccs2)SC1Cc1ccc(Cl)c(Cl)c1 (stereo not given)	x	x	x	7	x
Cn1nc(C(=O)Nc2ccc(S(=O)(=O)NCc3ccco3)cc2)c2ccccc2c1=O	x	x	-0.37	x	x
CC(C)c1cc[n+](-c2nc([O-])sc2C=O)cc1	31*	14	0.49	0	-18
O=C(NCCCN1CCOCC1)C(=O)N/N=C/c1ccc2c(c1)OCO2	x	33	0.75	-1	x
O=C1CS/C(=N\N=C\c2ccccc2Cl)N1CC1CC1	x	x	-0.86	x	x
COC(C[C@H]1O[C@H]1[C@@H](O)[C@@H](C)OCc1ccccc1)OC	x	x	-0.53	x	x
CCOc1cc(-c2nc(-c3ccc(OC)cc3)no2)cc(OCC)c1OCC	5	-36	-1.2	9.6*	-63
COc1cc(NC(=S)NCCN2CCOCC2)cc(OC)c1	-4	64*	-0.67	1	-11
C#CCNC(=O)C1=C[C@H](c2cn(C(C)=O)c3ccccc23)[C@@H](CCCO)[C@H](OCC)O1	x	x	0.77	2	x
COc1ccc(CNC(=O)C2CCN(c3nc(OC)nc(OC)n3)CC2)cc1	90*	-13	-0.18	2	-37
COc1cccc(CN(C(=O)Cn2nnc(-c3ccccc3F)n2)C(C(=O)NC(C)(C)C)c2ccncc2)c1 (stereo not given)	x	35	-0.81	1	x
COc1ccc(C/C(C)=N/NS(=O)(=O)c2ccc(Br)cc2)cc1	x	x	x	-1	x
O=C(OCC(=O)c1c[nH]c2ccccc12)c1cc2ccccc2cc1O	-5	0	-0.02	3	-2
O=C(O)COc1ccccc1/C=N/NC(=O)CN1CCN(Cc2ccc(Cl)cc2)CC1	x	x	0.01	x	x
Cc1cc(C)c(C(=O)O)c(CC(C)(C)C(=O)O)c1	x	x	3.1*	x	x
CCOC(=O)c1sc2ccccc2c1OC(=O)c1ccc(C)cc1	4	x	-0.13	8.7*	-32
CCCn1c(C)cc(C(=O)COc2ncnc3sccc23)c1C	49*	x	-0.63	1	0
CCOC(=O)CSc1nc2ccc(NC(=O)CSc3nnnn3Cc3ccccc3)cc2s1	x	11	x	9.5*	-40
O=S(=O)(c1ccc(F)cc1)N(CCO)CC(O)Cn1c2ccccc2c2ccccc21 (stereo not given)	-4	-225	-0.02	8.7*	8
Cc1ccc(-c2nc(CN(Cc3c(C)nn(C)c3C)C(C)C)c(C)o2)o1	x	x	0.03	0	x
CN(Cc1ccon1)Cc1cn(C)nc1-c1cccc(Cl)c1	x	-23	1.9	1	x
CSCCC(NC(=O)c1ccc([N+](=O)[O-])cc1Cl)C(=O)OCC(=O)NCCCc1ccccc1 (stereo not given)	4	0	x	9.5*	-38
N#C/C(=C\c1ccccc1)C(=O)N(c1ccccn1)C1CCCCC1	63*	31	-0.09	1	-40
COc1ccc(NC(=O)C2=C(C)Nc3nc(CCCO)nn3C2c2ccc(OC)c(OC)c2)cc1 (stereo not given)	x	x	0.11	0	x
SMILES	Yeast life ext	INS promoter inh	Ins promoter up	RAM network inh	BB579 growth dn
CN(C)CCNC(=O)CNC(=S)N(Cc1ccccc1)Cc1ccccc1F	x	-26	1	-1	x
O=C(C1=C[C@H](C2CC2)C[C@H](OCCCCO)O1)N1CCN(Cc2ccccc2)CC1	x	x	3.7*	-1	x
O=C(Nc1nc(-c2ccccc2)cs1)C1COc2ccccc2O1 (stereo not given)	-15	-25	0.09	4	-14
CCC(=O)Nc1cc(C(=O)OCC(=O)c2ccccc2)ccc1C	0	0	u	1	-15
Cc1ccc2c(c1C)NC(=O)C21N2CCCC2C(C(=O)c2ccc3ccccc3c2)C12C(=O)Nc1ccccc12 (stereo not given)	x	x	-0.29	x	x
O=C(/C=C/c1ccc(F)cc1)c1cc(Br)ccc1O	x	x	-0.32	x	x
CCCc1cc(=O)[nH]c(SCC(=O)NC2CCCc3ccccc32)n1 (stereo not given)	x	x	-0.56	x	x
CCN(Cc1ccccc1)C(=O)c1ccc(Cl)cc1[N+](=O)[O-]	x	x	-1	2	x

Bioassay records as filed in PubChem.
